The record followed here is ChEMBL document CHEMBL1122089, “Synthesis and biological activity of some very hydrophobic superagonist analogues of luteinizing hormone-releasing hormone” (1982).

The species named for assay [1] is Rattus norvegicus. Description: Suppression of estrus cyclicity in rat. In kind it is functional. The gist of the method:
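Adult female Sprague-Dawley rats (~160 g), groups of 10, 14:10 light/dark, food and water ad libitum. Compound in 0.1% BSA-saline vehicle given sc twice daily (0800, 1630 h), 0.1 or 0.2 mL/injection, 14 consecutive days; at least four doses at 2-fold dilutions; vehicle and positive controls. Daily vaginal lavage; percent of rats in persistent diestrus from day 4 plotted against log dose; ED50 in µg/injection.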

Assay [2] is filed under the species Rattus norvegicus. The assay can be described thus: Suppression of estrus cyclicity in rat relative to [D-Trp6, ProNHEt9]. The format is functional.

`CCNC(=O)[C@@H]1CCCN1C(=O)[C@H](CCCN=C(N)N)NC(=O)[C@H](CC(C)C)N(C)C(=O)[C@@H](Cc1ccc2ccccc2c1)NC(=O)[C@H](Cc1ccc(O)cc1)NC(=O)[C@H](CO)NC(=O)[C@H](Cc1c[nH]c2ccccc12)NC(=O)[C@H](Cc1c[nH]cn1)NC(=O)[C@@H]1CCC(=O)N1` gave an ED50 in the assay listed under Rattus norvegicus [1] of 0.12 µg. The compound further registered a Potency in the assay listed under Rattus norvegicus [2] of 1.8.

As for `CCNC(=O)[C@@H]1CCCN1C(=O)[C@H](CCCN=C(N)N)NC(=O)[C@H](CC(C)C)NC(=O)[C@@H](Cc1ccc2ccccc2c1)NC(=O)[C@H](Cc1ccc(O)cc1)NC(=O)[C@H](CO)NC(=O)[C@H](Cc1cccc2ccccc12)NC(=O)[C@H](Cc1c[nH]cn1)NC(=O)[C@@H]1CCC(=O)N1`, in the assay listed under Rattus norvegicus [1], the ED50 is 0.16 µg. The same compound had a Potency in the assay listed under Rattus norvegicus [2] of 0.9.

Regarding `CCNC(=O)[C@@H]1CCCN1C(=O)[C@H](CCCN=C(N)N)NC(=O)[C@H](CC(C)C)NC(=O)[C@@H](CC(c1ccccc1)c1ccccc1)NC(=O)[C@H](Cc1ccc(O)cc1)NC(=O)[C@H](CO)NC(=O)[C@H](Cc1c[nH]c2ccccc12)NC(=O)[C@H](Cc1c[nH]cn1)NC(=O)[C@@H]1CCC(=O)N1`, the ED50 in the assay filed under Rattus norvegicus [1] stood at 0.11 µg. This compound also had a Potency in the assay filed under Rattus norvegicus [2] of 0.9.

Take `Cc1cc(C)c(C[C@@H](NC(=O)[C@H](Cc2ccc(O)cc2)NC(=O)[C@H](CO)NC(=O)[C@H](Cc2c[nH]c3ccccc23)NC(=O)[C@H](Cc2c[nH]cn2)NC(=O)[C@@H]2CCC(=O)N2)C(=O)N(C)[C@@H](CC(C)C)C(=O)N[C@@H](CCCN=C(N)N)C(=O)N2CCC[C@H]2C(=O)NCC(N)=O)c(C)c1`: the Potency in the assay listed under Rattus norvegicus [2] is listed as 1.1.

Compound `CCNC(=O)[C@@H]1CCCN1C(=O)[C@H](CCCN=C(N)N)NC(=O)[C@H](CC(C)C)NC(=O)[C@@H](Cc1ccc2ccccc2c1)NC(=O)[C@H](Cc1ccc(O)cc1)NC(=O)[C@H](CO)NC(=O)[C@H](Cc1c[nH]c2ccccc12)NC(=O)[C@H](Cc1c[nH]cn1)NC(=O)[C@@H]1CCC(=O)N1` had an ED50 in the assay listed under Rattus norvegicus [1] of 0.22 µg. Besides, the Potency in the assay listed under Rattus norvegicus [2] is on record as 0.9.

`CCNC(=O)[C@@H]1CCCN1C(=O)[C@H](CCCN=C(N)N)NC(=O)[C@H](CC(C)C)NC(=O)[C@@H](Cc1c[nH]c2ccccc12)NC(=O)[C@H](Cc1ccc(O)cc1)NC(=O)[C@H](CO)NC(=O)[C@H](Cc1c[nH]c2ccccc12)NC(=O)[C@H](Cc1c[nH]cn1)NC(=O)[C@@H]1CCC(=O)N1`: the ED50 in the assay filed under Rattus norvegicus [1] amounted to 0.14 µg. The compound also yielded a Potency in the assay filed under Rattus norvegicus [2] of 1.

`CC(C)C[C@H](NC(=O)[C@@H](Cc1c2ccccc2cc2ccccc12)NC(=O)[C@H](Cc1ccc(O)cc1)NC(=O)[C@H](CO)NC(=O)[C@H](Cc1c[nH]c2ccccc12)NC(=O)[C@H](Cc1c[nH]cn1)NC(=O)[C@@H]1CCC(=O)N1)C(=O)N[C@@H](CCCN=C(N)N)C(=O)N1CCC[C@H]1C(=O)NCC(N)=O` yielded an ED50 in the assay listed under Rattus norvegicus [1] of 0.27 µg. The Potency in the assay listed under Rattus norvegicus [2] came to 0.5.

In turn, `CC(C)C[C@H](NC(=O)[C@@H](Cc1ccc(-c2ccccc2)cc1)NC(=O)[C@H](Cc1ccc(O)cc1)NC(=O)[C@H](CO)NC(=O)[C@H](Cc1c[nH]c2ccccc12)NC(=O)[C@H](Cc1c[nH]cn1)NC(=O)[C@@H]1CCC(=O)N1)C(=O)N[C@@H](CCCN=C(N)N)C(=O)N1CCC[C@H]1C(=O)NCC(N)=O` returned a Potency in the assay filed under Rattus norvegicus [2] of 1.4.

`CC(C)C[C@H](NC(=O)[C@@H](Cc1ccc2ccccc2c1Br)NC(=O)[C@H](Cc1ccc(O)cc1)NC(=O)[C@H](CO)NC(=O)[C@H](Cc1c[nH]c2ccccc12)NC(=O)[C@H](Cc1c[nH]cn1)NC(=O)[C@@H]1CCC(=O)N1)C(=O)N[C@@H](CCCN=C(N)N)C(=O)N1CCC[C@H]1C(=O)NCC(N)=O`: the ED50 in the assay listed under Rattus norvegicus [1] is 0.15 µg. In the assay filed under Rattus norvegicus [2], this compound registered a Potency of 1.

For `COc1cc(C[C@@H](NC(=O)[C@H](Cc2ccc(O)cc2)NC(=O)[C@H](CO)NC(=O)[C@H](Cc2c[nH]c3ccccc23)NC(=O)[C@H](Cc2c[nH]cn2)NC(=O)[C@@H]2CCC(=O)N2)C(=O)N[C@@H](CC(C)C)C(=O)N[C@@H](CCCN=C(N)N)C(=O)N2CCC[C@H]2C(=O)NCC(N)=O)cc(OC)c1OC`, the ED50 in the assay listed under Rattus norvegicus [1] is 0.09 µg. In the assay filed under Rattus norvegicus [2], the Potency is on record as 1.4.

Compound `CC(C)C[C@H](NC(=O)[C@@H](CC1CCCCC1)NC(=O)[C@H](Cc1ccc(O)cc1)NC(=O)[C@H](CO)NC(=O)[C@H](Cc1c[nH]c2ccccc12)NC(=O)[C@H](Cc1c[nH]cn1)NC(=O)[C@@H]1CCC(=O)N1)C(=O)N[C@@H](CCCN=C(N)N)C(=O)N1CCC[C@H]1C(=O)NCC(N)=O` displayed an ED50 in the assay listed under Rattus norvegicus [1] of 0.3 µg. In the assay filed under Rattus norvegicus [2], this compound showed a Potency of 0.5.

`CC(C)C[C@H](NC(=O)[C@@H](Cc1ccc(C(F)(F)F)cc1)NC(=O)[C@H](Cc1ccc(O)cc1)NC(=O)[C@H](CO)NC(=O)[C@H](Cc1c[nH]c2ccccc12)NC(=O)[C@H](Cc1c[nH]cn1)NC(=O)[C@@H]1CCC(=O)N1)C(=O)N[C@@H](CCCN=C(N)N)C(=O)N1CCC[C@H]1C(=O)NCC(N)=O`: the ED50 in the assay filed under Rattus norvegicus [1] came out at 0.11 µg. This compound also displayed a Potency in the assay filed under Rattus norvegicus [2] of 1.4.

Compound `CC(C)C[C@H](NC(=O)[C@@H](Cc1c(F)c(F)c(F)c(F)c1F)NC(=O)[C@H](Cc1ccc(O)cc1)NC(=O)[C@H](CO)NC(=O)[C@H](Cc1c[nH]c2ccccc12)NC(=O)[C@H](Cc1c[nH]cn1)NC(=O)[C@@H]1CCC(=O)N1)C(=O)N[C@@H](CCCN=C(N)N)C(=O)N1CCC[C@H]1C(=O)NCC(N)=O` yielded an ED50 in the assay filed under Rattus norvegicus [1] of 0.12 µg. The same compound registered a Potency in the assay filed under Rattus norvegicus [2] of 1.2.

With `Cc1cc(C)c(C[C@@H](NC(=O)[C@H](Cc2ccc(O)cc2)NC(=O)[C@H](CO)NC(=O)[C@H](Cc2c[nH]c3ccccc23)NC(=O)[C@H](Cc2c[nH]cn2)NC(=O)[C@@H]2CCC(=O)N2)C(=O)N[C@@H](CC(C)C)C(=O)N[C@@H](CCCN=C(N)N)C(=O)N2CCC[C@H]2C(=O)NCC(N)=O)c(C)c1`, the ED50 in the assay filed under Rattus norvegicus [1] was determined as 0.07 µg. In the assay filed under Rattus norvegicus [2], this compound had a Potency of 2.

In the case of `CC(C)C[C@H](NC(=O)[C@@H](Cc1ccc2ccccc2c1)NC(=O)[C@H](Cc1ccc(O)cc1)NC(=O)[C@H](CO)NC(=O)[C@H](Cc1c[nH]c2ccccc12)NC(=O)[C@H](Cc1c[nH]cn1)NC(=O)[C@@H]1CCC(=O)N1)C(=O)N[C@@H](CCCN=C(N)N)C(=O)N1CCC[C@H]1C(=O)NCC(N)=O`, the ED50 in the assay filed under Rattus norvegicus [1] was 0.07 µg. This compound also returned a Potency in the assay filed under Rattus norvegicus [2] of 1.9.
